Assay results from ChEMBL document CHEMBL2440035, “Azetidines and spiro azetidines as novel P2 units in hepatitis C virus NS3 protease inhibitors” (Bioorg Med Chem Lett, 2013).

What was measured:
Vero = test: Cytotoxicity against african green monkey Vero cells; assay type: cell-based; details: chlorocebus sabaeus
How it was run: (§1)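 Cytotoxicity was profiled in three cell types: primary human peripheral blood mononuclear (PBM) cells, CEM (a human T-cell-derived line) and Vero (African green monkey kidney epithelial cells).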

CCRF-CEM = test: Cytotoxicity against human CEM cells; assay type: cell-based; how it was run: as §1
PBMC = test: Cytotoxicity against human PBMC; assay type: cell-based; how it was run: as §1
Hepatitis C virus [1] = test: Antiviral activity against Hepatitis C virus infected in human HuH7 cells assessed as viral RNA replication; assay type: functional, organism-based, Hepacivirus hominis; details: Huh-7
How it was run: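 Subgenomic HCV replicon in Huh7 cells; inhibition of HCV RNA replication measured by extraction and amplification of HCV RNA. Each concentration run in triplicate and reported as mean; EC50 derived.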

Huh-7 = test: Cytotoxicity against human HuH7 cells; assay type: cell-based
How it was run: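 Huh7 cytotoxicity measured together with the replicon antiviral assay, by extraction and amplification of ribosomal RNA. Each concentration run in triplicate and reported as mean.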

Prothrombin = Prothrombin (Homo sapiens, UniProt P00734); test: Inhibition of human thrombin
Cathepsin S = Cathepsin S (Homo sapiens, UniProt P25774); test: Inhibition of human cathepsin S
Plasminogen = Plasminogen (Homo sapiens, UniProt P00747); test: Inhibition of human plasmin
[2] = target: T1, Neutrophil elastase (Homo sapiens) (UniProt P08246); test: (§2) Inhibition of human neutrophil elastase
T1 sequence (whole entry): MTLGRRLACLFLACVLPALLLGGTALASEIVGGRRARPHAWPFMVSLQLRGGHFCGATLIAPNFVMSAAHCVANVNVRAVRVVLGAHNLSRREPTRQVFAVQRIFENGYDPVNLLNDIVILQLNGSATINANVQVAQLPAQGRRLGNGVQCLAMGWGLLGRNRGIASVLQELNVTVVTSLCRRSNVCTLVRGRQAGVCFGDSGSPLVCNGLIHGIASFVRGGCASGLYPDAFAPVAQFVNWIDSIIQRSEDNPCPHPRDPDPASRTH

Neutrophil elastase = target: T2, Neutrophil elastase (Homo sapiens, UniProt P08246); test: as §2
T2 sequence (P08246 whole entry): T1 sequence (whole entry)

Hepatitis C virus [3] = test: Ratio of EC90 for Hepatitis C virus genotype 1b NS3/4A protease D168A mutant to EC90 Hepatitis C virus genotype 1b wild type NS3/4A protease; set-up: species or system Hepatitis C virus subtype 1b
How it was run: (§3)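 Genotype 1b NS3 protease enzyme panel: wild type plus resistance mutants A156T, R155K, D168V, V36M, A156S, V170A and D168A. […] Resistance is expressed as the fold increase of each mutant's value over the wild-type value.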

Hepatitis C virus [4] = test: Ratio of EC50 for Hepatitis C virus genotype 1b NS3/4A protease D168A mutant to EC50 Hepatitis C virus genotype 1b wild type NS3/4A protease; set-up: species or system Hepatitis C virus subtype 1b; how it was run: as §3
Hepatitis C virus [5] = test: Ratio of EC90 for Hepatitis C virus genotype 1b NS3/4A protease V170A mutant to EC90 Hepatitis C virus genotype 1b wild type NS3/4A protease; set-up: species or system Hepatitis C virus subtype 1b; how it was run: as §3
Hepatitis C virus [6] = test: Inhibition of Hepatitis C virus genotype 1b NS3/4A protease V170A mutant; set-up: species or system Hepatitis C virus subtype 1b
How it was run: (§4)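 Panel of genotype 1b NS3 protease enzymes (wild type and mutants). IC50 and IC90 are averages ± standard error from 2 independent assays. Fold change versus wild type given in parentheses.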

Hepatitis C virus [7] = test: Ratio of EC50 for Hepatitis C virus genotype 1b NS3/4A protease A156S mutant to EC50 Hepatitis C virus genotype 1b wild type NS3/4A protease; set-up: species or system Hepatitis C virus subtype 1b; how it was run: as §3
Hepatitis C virus [8] = test: Inhibition of Hepatitis C virus genotype 1b NS3/4A protease A156S mutant; set-up: species or system Hepatitis C virus subtype 1b; how it was run: as §4
Hepatitis C virus [9] = test: Ratio of EC90 for Hepatitis C virus genotype 1b NS3/4A protease V36M mutant to EC90 Hepatitis C virus genotype 1b wild type NS3/4A protease; set-up: species or system Hepatitis C virus subtype 1b; how it was run: as §3
Hepatitis C virus [10] = test: Ratio of EC50 for Hepatitis C virus genotype 1b NS3/4A protease V36M mutant to EC50 Hepatitis C virus genotype 1b wild type NS3/4A protease; set-up: species or system Hepatitis C virus subtype 1b; how it was run: as §3
Hepatitis C virus [11] = test: Inhibition of Hepatitis C virus genotype 1b NS3/4A protease V36M mutant; set-up: species or system Hepatitis C virus subtype 1b; how it was run: as §4
Hepatitis C virus [12] = test: Ratio of EC90 for Hepatitis C virus genotype 1b NS3/4A protease D168V mutant to EC90 Hepatitis C virus genotype 1b wild type NS3/4A protease; set-up: species or system Hepatitis C virus subtype 1b; how it was run: as §3
Hepatitis C virus [13] = test: Ratio of EC50 for Hepatitis C virus genotype 1b NS3/4A protease D168V mutant to EC50 Hepatitis C virus genotype 1b wild type NS3/4A protease; set-up: species or system Hepatitis C virus subtype 1b; how it was run: as §3
Hepatitis C virus [14] = test: Inhibition of Hepatitis C virus genotype 1b NS3/4A protease D168V mutant; set-up: species or system Hepatitis C virus subtype 1b; how it was run: as §4
Hepatitis C virus [15] = test: Ratio of EC90 for Hepatitis C virus genotype 1b NS3/4A protease R155K mutant to EC90 Hepatitis C virus genotype 1b wild type NS3/4A protease; set-up: species or system Hepatitis C virus subtype 1b; how it was run: as §3
Hepatitis C virus [16] = test: Inhibition of Hepatitis C virus genotype 1b NS3/4A protease D168A mutant; set-up: species or system Hepatitis C virus subtype 1b; how it was run: as §4
Hepatitis C virus [17] = test: Ratio of EC50 for Hepatitis C virus genotype 1b NS3/4A protease R155K mutant to EC50 Hepatitis C virus genotype 1b wild type NS3/4A protease; set-up: species or system Hepatitis C virus subtype 1b; how it was run: as §3
Hepatitis C virus [18] = test: Inhibition of Hepatitis C virus genotype 1b NS3/4A protease R155K mutant; set-up: species or system Hepatitis C virus subtype 1b; how it was run: as §4
Hepatitis C virus [19] = test: Ratio of EC90 for Hepatitis C virus genotype 1b NS3/4A protease A156T mutant to EC90 Hepatitis C virus genotype 1b wild type NS3/4A protease; set-up: species or system Hepatitis C virus subtype 1b; how it was run: as §3
Hepatitis C virus [20] = test: Inhibition of Hepatitis C virus genotype 1b NS3/4A protease A156T mutant; set-up: species or system Hepatitis C virus subtype 1b; how it was run: as §4
Hepatitis C virus [21] = test: Inhibition of Hepatitis C virus genotype 1b wild type NS3/4A protease; set-up: species or system Hepatitis C virus subtype 1b; how it was run: as §4

Plasminogen, sequence (P00747 97-580 limits assumed): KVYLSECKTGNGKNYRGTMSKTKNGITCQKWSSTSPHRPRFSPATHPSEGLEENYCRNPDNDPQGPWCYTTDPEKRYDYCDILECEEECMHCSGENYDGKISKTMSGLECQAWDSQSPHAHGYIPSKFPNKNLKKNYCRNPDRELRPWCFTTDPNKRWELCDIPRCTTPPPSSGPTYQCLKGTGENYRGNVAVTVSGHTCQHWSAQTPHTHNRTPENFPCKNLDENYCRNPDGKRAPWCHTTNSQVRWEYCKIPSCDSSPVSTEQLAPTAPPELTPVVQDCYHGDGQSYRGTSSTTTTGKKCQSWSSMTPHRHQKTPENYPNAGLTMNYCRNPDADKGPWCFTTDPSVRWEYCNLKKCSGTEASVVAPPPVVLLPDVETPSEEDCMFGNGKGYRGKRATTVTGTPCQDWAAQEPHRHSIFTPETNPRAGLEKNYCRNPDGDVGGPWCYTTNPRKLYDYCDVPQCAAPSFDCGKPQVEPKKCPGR
Plasminogen, sequence (P00747 581-810 limits assumed): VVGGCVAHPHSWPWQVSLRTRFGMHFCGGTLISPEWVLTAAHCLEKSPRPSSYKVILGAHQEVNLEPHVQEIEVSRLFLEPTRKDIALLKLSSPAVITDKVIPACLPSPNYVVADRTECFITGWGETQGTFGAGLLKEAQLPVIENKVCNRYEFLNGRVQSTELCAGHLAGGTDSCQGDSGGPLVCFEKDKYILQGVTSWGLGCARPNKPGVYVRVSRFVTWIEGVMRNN

CC(C)(C)[C@H](NC(=O)[C@@H](NC(=O)c1cnccn1)C1CCCCC1)C(=O)N1CC2(Cc3ccccc3C2)C1C(=O)NC(CC1CC1)C(=O)C(=O)NC1CC1 (some centres undefined) was tested, and the CC50 (Vero) was > 100 µM, the CC50 (CCRF-CEM) was 14 µM and the CC50 (PBMC) was 12 µM. The EC50 (Hepatitis C virus [1]) was 0.8 µM and the EC90 (Hepatitis C virus [1]) was 1.5 µM.

With C=CCNC(=O)C(=O)C(CCC)NC(=O)C1CCN1C(=O)[C@@H](NC(=O)[C@@H](NC(=O)c1cnccn1)C1CCCCC1)C(C)(C)C (some centres undefined) the CC50 (Huh-7) was > 10 µM, the CC50 (Vero) was > 100 µM and the CC50 (CCRF-CEM) was 30 µM. The CC50 (PBMC) was 27 µM, the EC50 (Hepatitis C virus [1]) was > 10 µM and the EC90 (Hepatitis C virus [1]) was > 10 µM.

With CCCC(NC(=O)C1N(C(=O)[C@@H](NC(=O)[C@@H](NC(=O)c2cnccn2)C2CCCCC2)C(C)(C)C)CC12CCCCC2)C(=O)C(=O)NC1CC1 (some centres undefined) the IC50 (Prothrombin) was < 1 µM, the IC90 (Prothrombin) was < 1.7 µM and the IC50 (Cathepsin S) was > 100 µM. For the same molecule, the IC90 (Cathepsin S) was > 100 µM, the IC50 (Plasminogen) was > 100 µM and the IC90 (Plasminogen) was > 100 µM. For the same molecule, the IC90 [2] was 85 µM, the IC50 (Neutrophil elastase) was 7.8 µM and the Ratio (Hepatitis C virus [3]) was 0.8. The “Ratio EC50” value (Hepatitis C virus [4]) was 0.9, the Ratio (Hepatitis C virus [5]) was 0.9 and the EC50 (Hepatitis C virus [6]) was > 1 µM. The EC90 (Hepatitis C virus [6]) was 8.7 µM, the “Ratio EC50” value (Hepatitis C virus [7]) was 55 and the EC50 (Hepatitis C virus [8]) was 43 µM. For the same molecule, the EC90 (Hepatitis C virus [8]) was > 100 µM, the Ratio (Hepatitis C virus [9]) was 7.6 and the “Ratio EC50” value (Hepatitis C virus [10]) was 8.8. The EC50 (Hepatitis C virus [11]) was 6.9 µM, the EC90 (Hepatitis C virus [11]) was 75 µM and the Ratio (Hepatitis C virus [12]) was 0.3. For the same molecule, the “Ratio EC50” value (Hepatitis C virus [13]) was 0.5, the EC50 (Hepatitis C virus [14]) was 0.4 µM and the EC90 (Hepatitis C virus [14]) was 3.3 µM. It also gave a Ratio (Hepatitis C virus [15]) of 6.6, an EC50 (Hepatitis C virus [16]) of 0.72 µM and an EC90 (Hepatitis C virus [16]) of 8.2 µM. The “Ratio EC50” value (Hepatitis C virus [17]) was 7.1, the EC50 (Hepatitis C virus [18]) was 5.5 µM and the EC90 (Hepatitis C virus [18]) was 64 µM. The Ratio (Hepatitis C virus [19]) was >10, the EC50 (Hepatitis C virus [20]) was > 100 µM and the EC90 (Hepatitis C virus [20]) was > 100 µM. For the same molecule, the EC50 (Hepatitis C virus [21]) was 0.78 µM, the EC90 (Hepatitis C virus [21]) was 9.81 µM and the CC50 (Huh-7) was > 10 µM. For the same molecule, the CC50 (Vero) was 27 µM, the CC50 (CCRF-CEM) was 16 µM and the CC50 (PBMC) was 32 µM. The EC50 (Hepatitis C virus [1]) was 2.3 µM and the EC90 (Hepatitis C virus [1]) was 6.4 µM.

In the case of CCCC(NC(=O)C1N(C(=O)[C@@H](NC(=O)Nc2ccc(OC)cc2)C(C)(C)C)CC12Cc1ccccc1C2)C(=O)C(=O)NC1CC1 (some centres undefined), the CC50 (Huh-7) is reported as > 10 µM, the CC50 (Vero) is reported as 43 µM and the CC50 (PBMC) is reported as 22 µM. For the same molecule, the EC50 (Hepatitis C virus [1]) was > 10 µM and the EC90 (Hepatitis C virus [1]) was > 10 µM.

CCCC(NC(=O)C1N(C(=O)[C@@H](NC(=O)[C@@H](NC(=O)c2cnccn2)C2CCCCC2)C(C)(C)C)CC12Cc1ccccc1C2)C(=O)C(=O)NC1CC1 (some centres undefined) was tested, and the CC50 (Huh-7) was > 10 µM, the CC50 (Vero) was > 100 µM and the CC50 (CCRF-CEM) was 72 µM. The CC50 (PBMC) was > 100 µM, the EC50 (Hepatitis C virus [1]) was > 10 µM and the EC90 (Hepatitis C virus [1]) was > 10 µM.

With CC(C)(C)[C@H](NC(=O)[C@@H](NC(=O)c1cnccn1)C1CCCCC1)C(=O)N1CC2(Cc3ccccc3C2)C1C(=O)NC(CC1CCC1)C(=O)C(=O)NC1CC1 (some centres undefined) the CC50 (Vero) was > 100 µM, the CC50 (CCRF-CEM) was 43 µM and the CC50 (PBMC) was 29 µM. For the same molecule, the EC50 (Hepatitis C virus [1]) was 0.7 µM and the EC90 (Hepatitis C virus [1]) was 1 µM.

Work on CCCC(NC(=O)C1N(C(=O)[C@@H](NC(=O)NC2CCCCC2)C(C)(C)C)CC12Cc1ccccc1C2)C(=O)C(=O)NC1CC1 (some centres undefined) yielded a CC50 (Huh-7) of 8.2 µM, a CC50 (Vero) of 44 µM and a CC50 (PBMC) of 30 µM. It also gave an EC50 (Hepatitis C virus [1]) of 8.9 µM and an EC90 (Hepatitis C virus [1]) of 30 µM.

With CCCC(NC(=O)C1N(C(=O)[C@@H](NC(=O)NC(C)(C)C)C(C)(C)C)CC12Cc1ccccc1C2)C(=O)C(=O)NC1CC1 (some centres undefined) the CC50 (Huh-7) was 27 µM, the CC50 (Vero) was > 100 µM and the CC50 (PBMC) was > 100 µM. It also gave an EC50 (Hepatitis C virus [1]) of 13 µM and an EC90 (Hepatitis C virus [1]) of 31 µM.

In the case of CC(C)(C)[C@H](NC(=O)NC1CCCCC1)C(=O)N1CC2(Cc3ccccc3C2)C1C(=O)NC(CC1CCC1)C(=O)C(=O)NC1CC1 (some centres undefined), the CC50 (Huh-7) is reported as 5.5 µM, the CC50 (Vero) is reported as 26 µM and the CC50 (CCRF-CEM) is reported as 15 µM. For the same molecule, the CC50 (PBMC) was 15 µM, the EC50 (Hepatitis C virus [1]) was 5.8 µM and the EC90 (Hepatitis C virus [1]) was 9.8 µM.
